The values below come from ChEMBL document CHEMBL1145465, “PhoU is a persistence switch involved in persister formation and tolerance to multiple antibiotics and stresses in Escherichia coli” (2007).

Each structure is given as a SMILES string.

Common to all, as to type: functional
The subject of assay [1] is Escherichia coli. As to the kind of experiment: Antibacterial activity against Escherichia coli K12 containing deletion deltaphoR mutant assessed as cell count in log phase at 100 ug/ml after 24 hrs. The procedure, abridged: (§1)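 Wild-type W3110-derived deletion mutants were made by the Datsenko–Wanner method. Log-phase or stationary-phase cultures were exposed to ampicillin 100 μg/ml in MOPS minimal medium at pH 5.0, at 37°C without shaking. Aliquots were taken at set times, washed in saline and plated on LB for viable CFU/ml.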

Assay [2] relates to Escherichia coli. The experiment in a line: Antibacterial activity against Escherichia coli K12 PhoU wild type W3110 assessed as cell count in stationary phase at 100 ug/ml after 5 hrs. The procedure, abridged:
(§2)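 Log-phase or stationary-phase cultures exposed to ampicillin 100 μg/ml in MOPS minimal medium (pH 5.0) at 37°C without shaking, for 5 h up to 10 days. Aliquots were taken at each time point, washed in saline and plated on LB plates for viable CFU/ml.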

The subject of assay [3] is Escherichia coli. The experiment in a line: Antibacterial activity against Escherichia coli K12 PhoU wild type W3110 assessed as cell count in log phase at 100 ug/ml after 10 days. The essentials:
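Log-phase or stationary-phase cultures were exposed to ampicillin (100 μg/ml) or norfloxacin (3 μg/ml) in MOPS minimal medium, pH 5.0, at 37°C without shaking, for 5 h to 10 days. Aliquots were saline-washed and plated on LB for CFU/ml.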

Assay [4] deals with Escherichia coli. As to the kind of experiment: Antibacterial activity against Escherichia coli K12 containing deletion deltaphoB mutant assessed as cell count in log phase at 100 ug/ml after 24 hrs. The essentials: (§3)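 Deletion mutants were made by the Datsenko–Wanner method. Log-phase or stationary-phase cultures were exposed to ampicillin at 100 μg/ml. CFU/ml was determined at the start and after 5, 24 and 72 h of exposure.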

In assay [5] the test system is Escherichia coli. The experiment in a line: Antibacterial activity against Escherichia coli K12 PhoU wild type W3110 at 1.5 ug/ml after 48 hrs by disc diffusion method. The procedure, abridged:
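Kirby-Bauer disc assay. Log-phase LB broth culture (10⁸ bacteria) was spread on LB agar for confluent growth. 7 mm nitrocellulose discs soaked in antibiotic solution at the listed concentration were placed on the agar. Inhibition zone diameter (mm) was measured after 48 h at 37°C.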
In general terms: In agar diffusion tests the substance spreads into inoculated agar from a disc or well.

The subject of assay [6] is Escherichia coli. As to the kind of experiment: Antibacterial activity against Escherichia coli K12 containing deletion deltaphoU mutant assessed as cell count in stationary phase at 100 ug/ml after 5 hrs. The procedure, abridged:
as §1

Assay [7] has as its system Escherichia coli. As to the kind of experiment: Antibacterial activity against Escherichia coli K12 PhoU wild type W3110 assessed as cell count in stationary phase at 100 ug/ml after 1 week. The procedure, abridged:
as §2

For assay [8], the system named is Escherichia coli. As to the kind of experiment: Antibacterial activity against Escherichia coli K12 PhoU wild type W3110 assessed as cell count in log phase at 100 ug/ml after 1 day. The essentials: as §2
Assay [9] relates to Escherichia coli. The experiment in a line: Antibacterial activity against Escherichia coli K12 containing deletion deltahipA mutant assessed as cell count in log phase at 100 ug/ml after 24 hrs. The procedure, abridged: as §3
Assay [10] deals with Escherichia coli. As to the kind of experiment: Antibacterial activity against Escherichia coli K12 mutant JHU313 at 4 ug/ml after 48 hrs by disc diffusion method. The essentials: (§4)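 Kirby-Bauer disc assay: log-phase LB culture was spread on LB agar for confluent growth. 7-mm nitrocellulose discs were soaked in antibiotic at the listed concentration and placed on the agar. After 48 h at 37°C, the diameter of the inhibition zone was measured in mm.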

Assay [11] deals with Escherichia coli. The experiment in a line: Antibacterial activity against Escherichia coli K12 mutant JHU313 containing plasmid PhoU at 4 ug/ml after 48 hrs by disc diffusion method. The procedure, abridged:
as §4

In assay [12] the test system is Escherichia coli. As to the kind of experiment: Antibacterial activity against Escherichia coli K12 containing deletion deltaphoU mutant assessed as cell count in log phase at 3 ug/ml after 5 hrs. The procedure, abridged:
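Log-phase or stationary-phase cultures of the ΔphoU deletion mutant (Datsenko–Wanner construction) were exposed to norfloxacin 3 μg/ml in MOPS minimal medium, pH 5.0, at 37°C without shaking, for up to 10 days. Sampled aliquots were washed in saline and plated on LB agar for CFU/ml.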

Take `CC1(C)S[C@@H]2[C@H](NC(=O)[C@H](N)c3ccccc3)C(=O)N2[C@H]1C(=O)O` [AMPICILLIN]: the CFU was 1 10^2/ml with Escherichia coli [1]; 5 10^9/ml with Escherichia coli [2]; 0 mL⁻¹ in the assay on Escherichia coli [3]; 1 10^2/ml in the assay with Escherichia coli [4]; 2 10^8/ml in the assay with Escherichia coli [6]; 5 10^6/ml in the assay with Escherichia coli [7]. Further, the CFU with Escherichia coli [8] was 10 mL⁻¹; in the assay on Escherichia coli [9], 1 10^3/ml. In the assay on Escherichia coli [5], this compound registered an inhibition zone (IZ) of 21 mm.

For the compound `CCn1cc(C(=O)O)c(=O)c2cc(F)c(N3CCNCC3)cc21` [NORFLOXACIN], the inhibition zone (IZ) in the assay on Escherichia coli [10] worked out at 37 mm; in the assay with Escherichia coli [11], 36 mm. The CFU in the assay with Escherichia coli [12] was 5 10^7/ml.
